The format of this data set is in vivo. Conditions: mouse. The gist of the method: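 Mice dosed i.p.; horizontal brain sections taken at time points over 24 h, treated by laser-assisted chemical transfer with CHCA as matrix, and imaged by MALDI MSI for the test compound and its metabolite. Relative intensities in brain regions and lateral ventricles cross-checked by LC‒MS/MS. Three biological and technical replicates; mean ± SD from three animals.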

On to `Cc1nc2n(c(=O)c1CCN1CCC(c3noc4cc(F)ccc34)CC1)CCCC2` [RISP, risperidone], for which the time to peak (Tmax) (male, ICR, brain, ip, 20 mg/kg) was ~15 min. The “brain regional distribution after 2 h” value (after 2 h, i.p. RISP 20 mg/kg) was “a small amount of parent drug was only observed in the lateral ventricles”. Under “after i.p. administration of RISP 20 mg/kg, around peak”, the brain regional distribution result was “mainly observed in the frontal cortex, striatum, and hippocampus regions”.

As usually defined, the Tmax is the time at which the peak concentration occurs.

The values above are taken from PMC9279630 (Acta Pharmaceutica Sinica. B, 2021).
